Assay results: ChEMBL document CHEMBL1132160, “Structure-antiviral activity relationship in the series of pyrimidine and purine N-[2-(2-phosphonomethoxy)ethyl] nucleotide analogues. 1. Derivatives substituted at the carbon atoms of the base” (J Med Chem, 1999); call rule not given here
≈ marks a conversion by molar mass, not a printed value.

Assays:
[1] = Inhibitory activity against murine sarcoma virus induced transformation of murine C3H/3T3 embryo fibroblasts; format: functional, Mus musculus
Outline: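 Murine C3H/3T3 embryo fibroblasts were seeded at 5 × 10⁵ cells/mL. After 24 h they were infected with 80 focus-forming units of MSV for 90–120 min at 37 °C. The medium was then replaced with fresh medium containing various compound concentrations, and transformation was examined microscopically after 6 days.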

[2] = system: Human immunodeficiency virus 2; test: Inhibition of human immunodeficiency virus type 2 (HIV-2) induced cytopathogenicity in CEM cells; format: functional, organism-based; conditions: Human immunodeficiency virus 2, CCRF-CEM
[3] = system: Human immunodeficiency virus 1; test: Inhibitory activity of compound against human immunodeficiency virus type 1 (HIV-1) induced cytopathogenicity in MT-4 cells; format: functional, organism-based; conditions: Human immunodeficiency virus 1, MT4
Outline: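 Human MT-4 cells (~4 × 10⁵ cells/mL) were infected with 100 CCID50 of HIV-1 (IIIB)/mL and seeded into wells containing compound dilutions. After 5 days at 37 °C, viable cells were counted by trypan blue exclusion in a blood cell counting chamber.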

[4] = system: Human immunodeficiency virus 2; test: Inhibitory activity against human immunodeficiency virus type 2 (HIV-2) induced cytopathogenicity in MT-4 cells; format: functional, organism-based; conditions: Human immunodeficiency virus 2, MT4
[5] = system: Human immunodeficiency virus 1; test: Inhibition of human immunodeficiency virus type 1 (HIV-1) induced cytopathogenicity in CEM cells; format: functional, organism-based; conditions: Human immunodeficiency virus 1, CCRF-CEM
Outline: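 CEM cells (~3 × 10⁵ cells/mL) were infected with 100 CCID50 of HIV-1 (IIIB)/mL and plated with dilutions of compound. After 4 days at 37 °C, giant cell formation was assessed microscopically.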

Human alphaherpesvirus 1 [6] = test: Inhibition of herpes simplex virus type 1 (HSV-1) F strain; format: functional, organism-based
Outline: (§1)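 Confluent E6SM cell cultures were inoculated with 100 CCID50 of virus and allowed 1 h for adsorption. Residual virus was then removed, and the cells were incubated with test compound at 400, 200, 100, ... μg/mL. Viral cytopathicity was scored once it reached completion in untreated infected controls.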

Human alphaherpesvirus 1 [7] = test: Inhibitory activity against herpes simplex virus type 1 (HSV-1) KOS strain; format: functional, organism-based; outline: as §1
Human alphaherpesvirus 1 [8] = test: Inhibitory activity against herpes simplex virus type 1 (HSV-1) McIntyre strain; format: functional, organism-based; outline: as §1
[9] = Inhibitory activity against herpes simplex virus type 2 (HSV-2) 196 strain; format: functional; outline: as §1
Human alphaherpesvirus 2 [10] = test: Inhibitory activity against herpes simplex virus type 2 (HSV-2) Lyons strain; format: functional, organism-based; outline: as §1
Cytomegalovirus [11] = test: Inhibitory activity against cytomegalovirus (CMV) AD 169 strain; format: functional, organism-based; conditions: Human betaherpesvirus 5
Outline: (§2)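 HEL cell cultures, grown to confluence, received 100 CCID50 of virus. After 1 h adsorption, the inoculum was removed and the cultures were incubated with serial concentrations of compound (400, 200, 100, ... μg/mL).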

Cytomegalovirus [12] = test: Inhibitory activity against cytomegalovirus (CMV) Davis strain; format: functional, organism-based; conditions: Human betaherpesvirus 5; outline: as §2
Human alphaherpesvirus 2 [13] = test: Inhibitory activity against herpes simplex virus type 2 (HSV-2) G strain; format: functional, organism-based; outline: as §1
Vaccinia virus [14] = test: Inhibitory activity against vaccinia virus (VV).; format: functional, organism-based, Orthopoxvirus vaccinia
Outline: (§3)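 Confluent E6SM cell cultures were inoculated with 100 CCID50 of virus and left for 1 h adsorption, then residual virus was removed. Cultures were incubated with test compound at serial concentrations (400, 200, 100, ... μg/mL). Virus-induced cytopathicity was scored once it reached completion in untreated infected control cultures.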

Human alphaherpesvirus 1 [15] = test: Inhibitory activity against herpes simplex virus type 1 (HSV-1) F strain; format: functional, organism-based; outline: as §1
Human alphaherpesvirus 1 [16] = test: Inhibitory activity against herpes simplex virus type 1 (HSV-1) KOS strain.; format: functional, organism-based; outline: as §1
Human alphaherpesvirus 1 [17] = test: Iactivity against herpes simplex virus type 1 (HSV-1) McIntyre strain.; format: functional, organism-based; outline: as §1
Human alphaherpesvirus 2 [18] = test: Inhibitory activity against herpes simplex virus type 2 (HSV-2) 196 strain.; format: functional, organism-based; outline: as §1
Human alphaherpesvirus 2 [19] = test: Inhibitory activity against herpes simplex virus type 2 (HSV-2) G strain.; format: functional, organism-based; outline: as §1
E6SM [20] = test: Inhibitory activity against herpes simplex virus type 2 (HSV-2) Lyons strain.; format: functional, cell-based, Homo sapiens; outline: as §1
Vaccinia virus [21] = test: Inhibitory activity against vaccinia virus (VV); format: functional, organism-based; conditions: Orthopoxvirus vaccinia; outline: as §3
Human alphaherpesvirus 1 [22] = test: Inhibitory activity against herpes simplex virus type 1 thymidine kinase (HSV-1 TK-) VMW 1837 strain.
E6SM [23] = test: Compound was evaluated for inhibitory activity against herpes simplex virus type 1 thymidine kinase (HSV-1 TK-) B2006 strain; NA=not active; format: functional, cell-based, Homo sapiens; outline: as §1

| Structure (SMILES) | EC50 [1] [µg/mL] | EC50 [3] [µg/mL] | EC50 [4] [µg/mL] | EC50 (Human alphaherpesvirus 1 [6]) [µg/mL] | EC50 (Human alphaherpesvirus 1 [7]) [µg/mL] | EC50 (Human alphaherpesvirus 1 [8]) [µg/mL] | EC50 [9] [µg/mL] | EC50 (Human alphaherpesvirus 2 [10]) [µg/mL] | EC50 (Cytomegalovirus [11]) [µg/mL] | EC50 (Cytomegalovirus [12]) [µg/mL] | EC50 (Human alphaherpesvirus 2 [13]) [µg/mL] | EC50 (Vaccinia virus [14]) | EC50 (Human alphaherpesvirus 1 [15]) | EC50 (Human alphaherpesvirus 1 [16]) | EC50 (Human alphaherpesvirus 1 [17]) | EC50 (Human alphaherpesvirus 2 [18]) | EC50 (Human alphaherpesvirus 2 [19]) | EC50 (E6SM [20]) | EC50 (Vaccinia virus [21]) [µg/mL] | EC50 (Human alphaherpesvirus 1 [22]) | further results |
| --- | --- | --- | --- | --- | --- | --- | --- | --- | --- | --- | --- | --- | --- | --- | --- | --- | --- | --- | --- | --- | --- |
| Nc1nc2c(ncn2CCOCP(=O)(O)O)c(=O)[nH]1 [GS-438] | 0.0006 (≈ 0.00207 µM) | > 0.2 | > 0.2 | – | – | – | – | – | – | – | – | – | – | – | – | – | – | – | – | – | EC50 [2]: 0.03 µg/mL (≈ 0.104 µM) |
| CC(C)OP(=O)(COCCn1cnc2c(N)nc(N)nc21)OC(C)C | – | > 100 | – | 240 (≈ 645 µM) | 240 (≈ 645 µM) | 89 (≈ 239 µM) | 240 (≈ 645 µM) | 240 (≈ 645 µM) | 2 (≈ 5.37 µM) | 2 (≈ 5.37 µM) | > 400 | – | – | – | – | – | – | – | – | – | EC50 [5]: > 100 µg/mL |
| Nc1ncc2ncn(CCOCP(=O)(O)O)c2n1 | 0.1 (≈ 0.366 µM) | 40.9 (≈ 150 µM) | 50 (≈ 183 µM) | 20 (≈ 73.2 µM) | 70 (≈ 256 µM) | 20 (≈ 73.2 µM) | 150 (≈ 549 µM) | 70 (≈ 256 µM) | > 100 | > 100 | 400 (≈ 1460 µM) | Not Active | – | – | – | – | – | – | – | – | – |
| Nc1nc(Cl)nc2c1ncn2CCOCP(=O)(O)O | 18.2 (≈ 59.2 µM) | > 100 | > 100 | – | – | – | – | – | 88 (≈ 286 µM) | 85 (≈ 276 µM) | – | – | Not Active | Not Active | Not Active | Not Active | Not Active | Not Active | > 40 | Not Active | – |
| Nc1nccc2c1ncn2CCOCP(=O)(O)O | > 100 | > 200 | – | – | – | – | – | – | 70 (≈ 257 µM) | 400 (≈ 1470 µM) | – | Not Active | Not Active | Not Active | Not Active | Not Active | Not Active | Not Active | – | Not Active | EC50 (E6SM [23]): Not Active |
| Nc1ccn(CCOCP(=O)(O)O)c(=O)c1 | > 100 | > 100 | > 100 | – | – | – | – | – | 100 (≈ 403 µM) | > 100 | – | – | Not Active | Not Active | Not Active | Not Active | Not Active | Not Active | > 40 | Not Active | – |
| CCOP(=O)(O)COCCn1cnc2c(O)nc(N)nc21 | 0.24 (≈ 0.757 µM) | 2.6 (≈ 8.2 µM) | – | 2 (≈ 6.3 µM) | 2 (≈ 6.3 µM) | 2 (≈ 6.3 µM) | 2 (≈ 6.3 µM) | 2 (≈ 6.3 µM) | 0.15 (≈ 0.473 µM) | 0.15 (≈ 0.473 µM) | 0.7 (≈ 2.21 µM) | – | – | – | – | – | – | – | 20 (≈ 63 µM) | – | – |
| Nc1cc2c(ncn2CCOCP(=O)(O)O)c(O)n1 | 2.9 (≈ 10.1 µM) | > 20 | > 20 | 7 (≈ 24.3 µM) | 4.5 (≈ 15.6 µM) | 4 (≈ 13.9 µM) | 7 (≈ 24.3 µM) | 7 (≈ 24.3 µM) | 2 (≈ 6.94 µM) | 1.5 (≈ 5.2 µM) | 12 (≈ 41.6 µM) | – | – | – | – | – | – | – | 150 (≈ 520 µM) | – | – |
| CC(C)OP(=O)(COCCn1cnc2c(Cl)nc(N)nc21)OC(C)C | > 100 | > 100 | > 100 | – | – | – | – | – | 40 (≈ 102 µM) | 10 (≈ 25.5 µM) | – | Not Active | Not Active | Not Active | Not Active | Not Active | Not Active | Not Active | – | Not Active | – |
| Nc1nccc(OCCOCP(=O)(O)O)n1 | 2.33 (≈ 9.35 µM) | > 100 | > 100 | > 200 | > 200 | 300 (≈ 1200 µM) | > 200 | 300 (≈ 1200 µM) | > 100 | > 100 | > 200 | Not Active | – | – | – | – | – | – | – | – | – |
